A selection: hits, their analogues and other compounds. The true share with any hit is near 3.5%.
RGS4 block: human RGS4 inhibition. 310,000 tested, 0.45% active. P49798. B-score at 10 µM. HEK293 M3R/RGS4 inducible, Fluo-4 calcium flux; stronger effect = higher value; triggered by carbachol at its EC20;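 active = B-score, a plate-corrected calcium signal, over three deviations above library mean, with baseline fluorescence within five deviations of library mean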;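 also: RGS4 expression induced by doxycycline in cells with stable M3 receptor; B-score is computed from the integrated fluorescence ratio over baseline after carbachol; higher B-score means a larger calcium signal and so more RGS4 inhibition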
MrgX1 antag: antagonists of human MrgX1 receptor; Q96LB2; MRGX1-HEK293 calcium flux, Fluo-4, BAM8-22 antagonism; stronger effect = lower value; B-score at 10 µM; 310,000 tested, 1.3% active; AID 588676;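 active = calcium-response B-score plate-corrected more than 3 library SD below zero, starting fluorescence within 5 deviations, no agonist response on first addition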;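 also: peak minus trough fluorescence over baseline after final BAM8-22 challenge near maximal dose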
Target sequence (Q96LB2 whole entry, looked up): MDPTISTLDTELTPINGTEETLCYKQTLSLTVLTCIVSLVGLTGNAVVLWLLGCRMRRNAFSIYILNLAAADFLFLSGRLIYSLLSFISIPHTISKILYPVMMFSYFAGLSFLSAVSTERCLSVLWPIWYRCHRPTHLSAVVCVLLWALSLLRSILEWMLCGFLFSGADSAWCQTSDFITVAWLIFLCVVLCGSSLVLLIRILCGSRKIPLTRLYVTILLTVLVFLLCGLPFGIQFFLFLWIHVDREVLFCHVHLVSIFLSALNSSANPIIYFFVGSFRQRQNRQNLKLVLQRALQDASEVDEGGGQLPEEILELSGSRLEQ
MrgX1 agonist: agonists of human MrgX1 receptor. 310,000 tested, 0.44% active. Q96LB2. B-score at 10 µM. MrgX1-HEK293 cells, Fluo-4 calcium fluorescence, agonist mode; stronger effect = higher value;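 active = calcium response B-score plate-corrected fluorescence ratio at least 3 library SD, with starting fluorescence B-score inside 5 SD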
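System: HEK293 cells stably expressing human MrgX1 receptor; Dosing: test compound in the initial addition of three; Schedule: overnight plating, then 30 min 37 °C plus 30 min room-temperature dye loading; Detection: kinetic calcium dye fluorescence, Fluo-4 NW; Controls: per-plate positive and negative controls for Z′ factor.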
RGS4 pot: RGS4 potentiation or activation; B-score at 10 µM; 310,000 tested, 0.92% active; AID 463111; HEK293 M3R/inducible RGS4, carbachol calcium flux Fluo4; stronger effect = lower value;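 active = B-score of the integrated calcium signal more than 4 SD below the library mean, with starting fluorescence not abnormally high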;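 also: negative B-score means reduced calcium response which marks RGS4 activation or potentiation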
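System – HEK293 FlpIn-TREx cells, stable M3R, doxycycline-inducible RGS4 · Reagent – ECmax carbachol challenge · Times – compound preincubation 20 min at room temperature before agonist · Technique – Fluo4 fluorescence kinetic imaging of calcium · Measure – B score of integrated Fluo4 ratio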
MrgX1 allo act: allosterically activates human MrgX1 receptor signaling; Q96LB2; MrgX1-HEK293, Fluo-4 calcium flux, FDSS; stronger effect = higher value; B-score at 10 µM; 310,000 tested, 0.63% active;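 active = plate-corrected calcium response at least 3 library SD above typical, normal starting fluorescence, not activating the receptor alone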;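 also: compound read alongside a low EC10 to EC30 dose of BAM8-22 agonist; peak minus trough fluorescence over baseline measured at the second addition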
RGS4 block valid: RGS4 inhibitor validation | shares compounds with RGS4 block | HEK293 M3R/RGS4, carbachol calcium Fluo-4 fluorescence; carbachol added at its EC20; 0 = buffer wells, 100 = carbachol control | calcium response, % at 10 µM | 1,700 tested, 65% active | AID 492999;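 active = duplicate-averaged calcium response above the buffer-only control mean plus 5 SD of those controls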;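 also: integrated fluorescence ratio F max minus min over baseline F0; higher response in RGS4-induced cells means RGS4 inhibition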
RGS4 uninduced: non-induced cell nonspecific activity of RGS4 inhibitors | shares compounds with RGS4 block | HEK293 M3R non-induced, carbachol calcium Fluo-4; submaximal (EC20) carbachol stimulus; buffer wells 0%, carbachol control wells 100% | activity (percent), % at 10 µM | 1,900 tested, 20% active | AID 493000; call rule not given here;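 also: RGS4 induction absent so cells express M3R without RGS4; higher means more calcium signal and flags a non-specific hit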
RGS4 inh ctr2: second counter-screen for RGS4 inhibitors: non-induced cells without carbachol; calcium response (agonist-mode artifact), % at 10 µM; HEK293 M3R/RGS4 non-induced, Fluo-4 calcium, no carbachol; normalised: buffer wells 0%, carbachol wells 100%; 1,900 tested, 22% active; shares compounds with RGS4 block;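 active = duplicate-averaged calcium rise in uninduced cells above buffer wells' mean plus 5 SD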
* hit, by the source's call; i = inactive; / = not tested or not shown.

SMILES	RGS4 block	MrgX1 antag	MrgX1 agonist	RGS4 pot	MrgX1 allo act	RGS4 block valid	RGS4 uninduced	RGS4 inh ctr2
COc1cc(C=C2C(=O)c3ccccc3C2=O)cc(OC)c1	7.5*	i	i	i	i	8.5%*	i	i
CCOC(=O)c1c(-c2ccccc2)csc1NC(=O)CSc1nc(C)cc(C)n1	i	i	i	i	i	i	i	i
O=C1/C(=C\c2cccnc2)Sc2ccccc21	5.1*	i	i	i	i	32%*	36%*	39%*
O=C(CCC(=O)OCc1cccc([N+](=O)[O-])c1)Nc1ccccc1Cl	i	i	i	i	i	/	/	/
Cc1nnc(N/N=C/c2cc([N+](=O)[O-])c(N3CCC(C)CC3)cc2N2CCC(C)CC2)n1N	4.9*	i	i	i	i	9.5%*	36%*	i
CCOC(=O)C(=Cc1ccc(-n2ccnc2)cc1)C(=O)OCC	13*	i	i	i	i	18%*	i	i
Cc1ccc(-c2cc(-c3ccc(Cl)cc3)c(C#N)c(N)n2)o1	6.3*	i	i	i	i	5.0%*	i	12%*
COc1ccc(NS(=O)(=O)c2ccc(O)c(NC(=O)c3cc4c(C)nn(-c5ccc(F)cc5)c4s3)c2)cc1	i	i	i	i	i	/	/	/
O=c1[nH][nH]c(-c2ccccc2)c1C=Nc1ccc(C(F)(F)F)cc1	i	i	i	i	i	/	/	/
Cc1ccc(/C=C/C(=O)NC2CCCCCCC2)o1	8.8*	i	i	i	i	22%*	i	i
O=C(O)CN1C(=O)/C(=C/c2ccccc2Cl)Oc2ccccc21	6.5*	i	i	i	i	22%*	31%*	i
Cc1ccc(-c2csc(NC(=O)C3=COCCO3)n2)cc1	i	i	i	i	i	i	i	i
Cc1ccc(N(Cc2cc3ccc(C)cc3[nH]c2=O)C(=O)c2ccco2)c(C)c1	i	i	i	i	i	i	i	i
COC(=O)CSc1nnc(C)c(=O)[nH]1	i	i	i	i	i	/	/	/
COc1cc(C2C(C#N)=C(N)Oc3c2c(-c2ccccc2)nn3-c2ccccc2)cc(OC)c1OC (stereo not given)	i	i	i	i	i	/	i	i
CCN(C#N)c1nc(NC(C)C)nc(NC(C)C)n1	i	i	i	i	i	i	i	i
CC1CCCCC1NC(=O)CN(C)S(=O)(=O)c1ccc2c(c1)CCC(=O)N2 (stereo not given)	i	i	i	i	i	/	/	/
Cc1ccccc1-n1c(SCC(=O)N/N=C/c2sccc2C)nc2ccccc2c1=O	5.5*	i	i	i	i	i	i	i
CN(C)C(CNC(=O)C1CCN(C(=O)/C=C/c2ccccc2)CC1)c1ccccc1 (stereo not given)	i	i	i	i	i	/	/	/
COc1ccc(CC(=O)Nc2ccc(N3CCCC3)c(C)c2)cc1	i	i	i	i	i	/	/	/
COc1ccc(Cl)cc1N1C(=O)c2cccnc2C1=O	i	i	i	i	i	/	/	/
